Assay results from ChEMBL document CHEMBL4602720, “Degradation versus Inhibition: Development of Proteolysis-Targeting Chimeras for Overcoming Statin-Induced Compensatory Upregulation of 3-Hydroxy-3-methylglutaryl Coenzyme A Reductase” (J Med Chem, 2020).
Calls of active or inactive are those of the source. No cut-off for these calls is given here.

What was measured:
Huh-7 = assay: Inhibition of cholesterol biosynthesis in human HuH7 cells preincubated for 14 hrs and followed by addition of 14C-acetate and measured after 2 hrs by TL method; type: functional, cell-based
Method in brief: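 Sterol-depleted Huh7 cells (Medium B plus 5% lipoprotein-deficient serum) treated at varying concentrations for 14 h, pulse-labelled with ¹⁴C-acetate 1 μCi/μL for 2 h, washed, lysed in 0.1 M NaOH; lipids separated by TLC, ¹⁴C-cholesterol read by phosphorimager, DMSO set to 1.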

[1] = molecular target: Protein cereblon/3-hydroxy-3-methylglutaryl-coenzyme A reductase (Cricetulus griseus) (UniProt P00347+G3H338); assay: Protac activity at CRBN/HMGCR in Insig-1/Insig-2 deficient Chinese hamster SRD15 cells assessed as HMGCR level at 1 uM after 16 hrs in presence of 10 uM pomalidomide by immunoblotting analysis (reference value: 1)
Protein cereblon/3-hydroxy-3-methylglutaryl-coenzyme A reductase (Cricetulus griseus), sequence (G3H338 1-445 partner): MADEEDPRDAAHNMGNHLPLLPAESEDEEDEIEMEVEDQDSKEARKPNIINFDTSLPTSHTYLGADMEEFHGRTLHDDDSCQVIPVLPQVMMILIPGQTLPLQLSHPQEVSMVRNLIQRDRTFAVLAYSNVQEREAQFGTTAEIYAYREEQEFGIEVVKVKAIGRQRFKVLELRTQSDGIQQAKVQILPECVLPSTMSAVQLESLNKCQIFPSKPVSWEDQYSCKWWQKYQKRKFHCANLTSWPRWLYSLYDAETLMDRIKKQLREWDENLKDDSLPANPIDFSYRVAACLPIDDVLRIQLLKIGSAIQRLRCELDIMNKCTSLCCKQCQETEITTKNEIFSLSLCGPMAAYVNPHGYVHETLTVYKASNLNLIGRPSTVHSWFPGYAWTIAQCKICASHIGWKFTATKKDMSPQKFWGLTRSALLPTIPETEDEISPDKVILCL
Protein cereblon/3-hydroxy-3-methylglutaryl-coenzyme A reductase (Cricetulus griseus), sequence (P00347 whole entry): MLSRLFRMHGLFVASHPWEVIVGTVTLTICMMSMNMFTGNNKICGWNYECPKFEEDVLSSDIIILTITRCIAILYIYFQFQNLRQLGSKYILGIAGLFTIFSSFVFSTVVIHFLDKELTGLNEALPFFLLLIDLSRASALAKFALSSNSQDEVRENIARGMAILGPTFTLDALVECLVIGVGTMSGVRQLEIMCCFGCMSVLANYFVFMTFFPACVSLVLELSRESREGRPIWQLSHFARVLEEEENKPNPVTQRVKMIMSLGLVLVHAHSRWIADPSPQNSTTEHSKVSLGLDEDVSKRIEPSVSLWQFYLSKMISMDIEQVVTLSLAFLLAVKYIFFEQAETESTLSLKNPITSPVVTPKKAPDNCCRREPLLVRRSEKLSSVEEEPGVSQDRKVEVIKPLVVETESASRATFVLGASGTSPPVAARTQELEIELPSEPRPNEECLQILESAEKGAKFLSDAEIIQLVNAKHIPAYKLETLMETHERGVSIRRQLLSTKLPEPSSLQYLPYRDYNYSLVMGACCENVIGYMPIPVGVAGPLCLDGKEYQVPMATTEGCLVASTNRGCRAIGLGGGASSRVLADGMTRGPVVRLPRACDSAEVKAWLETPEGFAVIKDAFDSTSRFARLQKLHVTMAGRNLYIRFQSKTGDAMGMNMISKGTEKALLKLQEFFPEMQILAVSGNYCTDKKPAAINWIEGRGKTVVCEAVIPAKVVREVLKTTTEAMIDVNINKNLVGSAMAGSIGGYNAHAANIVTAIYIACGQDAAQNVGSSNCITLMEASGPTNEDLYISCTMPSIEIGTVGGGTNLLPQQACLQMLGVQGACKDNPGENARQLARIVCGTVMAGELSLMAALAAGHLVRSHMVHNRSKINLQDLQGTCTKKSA

`CC(C)c1c(C(=O)Nc2ccccc2)c(-c2cccc(OCCCc3cn(CCOCCOCCOCCOCCNc4cccc5c4C(=O)N(C4CCC(=O)NC4=O)C5=O)nn3)c2)c(-c2ccc(F)cc2)n1CC[C@@H](O)C[C@@H](O)CC(=O)O` (some centres not stated) was tested, and the inhibition (Huh-7) was “Active” and the fold change (FC) [1] was 1.
